# High-throughput results: PubChem BioAssay, several laboratories
# MEKK2 mut-MEK5 – MEK5 binding signal on mutant MEKK2 PB1, primary screen, biochemical, multiplex bead flow cytometry, Alexa488-MEK5; Alexa488-MEK5 binding to MEKK2 mutant; 290,000 compounds, 0.35% hits; percent response, % at 10 µM; in the data active means percent response above about 24%, passing the limit was not always enough
# Beta2AR agonist – beta2AR agonists driving receptor internalization, primary screen, cell-based, FAP fluorogen, flow cytometry; AID 504454, 2011; response, % (concentration not given with the values); 340,000 compounds, 0.43% hits; Am2.2-beta2AR cells; Beta-2 adrenergic receptor (Homo sapiens), P07550;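 active means response above a set limit, near 3 SD of response in nonfluorescent compounds, cut at about 42% in these data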
# ATG4B inhibitor – ATG4B protease inhibitors, primary screen, biochemical, fluorescence, uHTS | Cysteine protease ATG4B (Homo sapiens), Q9Y4P1 | ATG4B cleavage of LC3-PLA2, NBD-HPC fluorescence, 1 h | inhibition, % at 8.33 µM | 340,000 compounds, 0.51% hits; in the data active means inhibition above about 40%
# Target sequence (Q9Y4P1 whole entry, looked up): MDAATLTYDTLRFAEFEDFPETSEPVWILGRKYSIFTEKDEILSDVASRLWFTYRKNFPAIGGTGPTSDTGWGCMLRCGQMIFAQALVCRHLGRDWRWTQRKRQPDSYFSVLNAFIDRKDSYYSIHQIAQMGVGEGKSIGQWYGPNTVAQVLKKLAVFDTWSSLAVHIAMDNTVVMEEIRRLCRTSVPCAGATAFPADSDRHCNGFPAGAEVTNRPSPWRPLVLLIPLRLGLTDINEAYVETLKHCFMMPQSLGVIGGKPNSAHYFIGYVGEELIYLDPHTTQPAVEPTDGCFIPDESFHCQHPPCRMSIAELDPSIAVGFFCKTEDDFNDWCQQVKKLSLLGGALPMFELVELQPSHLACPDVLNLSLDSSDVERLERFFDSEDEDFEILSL
# MEKK2 WT-MEK5 – modulators of MEK5 binding to wildtype MEKK2, primary screen, biochemical, multiplex bead flow cytometry, Alexa488-MEK5; Mitogen-activated protein kinase kinase kinase 2 (Homo sapiens), Q9Y2U5; 290,000 compounds, 1.1% hits; Alexa488-MEK5 binding to MEKK2 WT; actives lie on both sides; AID 1531, 2009; binding response (% of control), % at 10 µM; in the data active means binding response below about 67% or above about 130%; inconclusive means no clear call, values can overlap the other calls; inactive means in between
# MEKK3 PB1 HTS – modulators of MEKK3-MEK5 PB1 binding, primary screen, biochemical, wildtype MEKK3, multiplex bead flow cytometry, Alexa488-MEK5; Mitogen-activated protein kinase kinase kinase 3 (Homo sapiens), Q99759; bead-based flow cytometry, Alexa488-MEK5 binding to MEKK3; actives lie on both sides; 0 = blocked by unlabeled MEK5, 100 = vehicle; 290,000 compounds, 1.4% hits; binding response (% of control), % at 10 µM;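 active means binding response more than 3 SD above or below the average of its plate-row segment, actives on both sides; inconclusive means wells at one plate position flagged as instrument error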;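 further: Alexa488 bead fluorescence after subtracting the streptavidin-only scavenger bead signal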
# Dynein transport – inhibitors of GR-EGFP nuclear translocation, primary screen, dynein cargo transport inhibitor project, imaging, high-content, 3617.4 mouse cells. test concentration mostly 20 µM; stimulated with dexamethasone, 1 µM; active compounds read low. z-score, hits read low. 220,000 compounds, 0.47% hits. AID 1381, 2008;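 active means plate z-score of nuclear minus cytoplasmic receptor signal below a set negative limit, without overly bright fluorescence or cell loss, cut at about -3.5 in these data, passing the limit was not always enough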;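 further: z-score of nuclear minus cytoplasmic ring GR-EGFP intensity difference per well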
#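 Also added: dexamethasone, 1.0 µM final. Medium: tet-free, stripped-serum medium. Detection: fixed, Hoechst-stained cells imaged at 10x for EGFP. Read-out: nuclear-to-cytoplasmic GR-EGFP distribution per well. Times: induction 48 h, compound 1 h, agonist 30 min.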
# Dynein inh conf – dynein cargo transport inhibitors, GR-EGFP translocation, confirmation, imaging, high-content imaging, GR-EGFP cells; shares compounds with Dynein transport; 3617.4 GR-EGFP nuclear translocation imaging, dexamethasone-induced; calls only at 20 µM; 1,000 compounds, 69% hits;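 active means inhibition of receptor movement into the nucleus at or above a set limit in both runs, with normal cell brightness and cell count; inconclusive means limit reached in only one run, brightness and count normal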;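 further: dexamethasone at 1 µM final in well for 30 min; nuclear minus cytoplasmic GR-EGFP mean intensity difference in channel 2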
# MEKK2wt confirm – modulators of MEK5 binding to wildtype MEKK2, confirmation, biochemical, single concentration, multiplex bead flow cytometry; shares compounds with MEKK3 PB1 HTS; Alexa488-MEK5 binding to MEKK2 WT; actives lie on both sides; binding response (% of control), % at 10 µM; 5,900 compounds, 2.4% hits; in the data active means binding response below about 16% or above about 210%; inactive means in between
# MEKK2mut confirm – mutant MEKK2 PB1-MEK5 binding signal retest – biochemical, single concentration, multiplex bead flow cytometry, confirmation. shares compounds with MEKK3 PB1 HTS. Alexa488-MEK5 binding to MEKK2 mutant. percent response, % at 10 µM. 5,900 compounds, 2% hits. AID 1893, 2009; in the data active means percent response mostly above about 71%, no sharp cut-off; inactive means mostly below about 38%;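 further: higher means compound restores mutant binding toward wildtype level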
# MEKK3 confirm – MEKK3 wild-type PB1 binding to MEK5, inhibitors, confirmation, biochemical, bead multiplex flow cytometry, single concentration, wildtype; shares compounds with MEKK3 PB1 HTS; Alexa488-MEK5 binding to MEKK3; active compounds read low; binding response (% of control), % at 10 µM; 5,900 compounds, 1.8% hits; AID 1894, 2009;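 active means binding response below 72% of control, or above a set upper limit, though filed actives all read lower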;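 further: 100% = DMSO only wells and 0% = binding blocked by excess unlabeled MEK5; lower values mean stronger disruption of MEK5 binding to MEKK3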
# Beta2AR ag CP1 – beta2AR agonists via receptor internalization, confirmation, cell-based, FAP fluorogen, flow cytometry, single point, cherry pick 1 | shares compounds with Beta2AR agonist | Am2.2-beta2AR cells, FAP surface receptor; active compounds read low | percent response (surface receptor), % at 10 µM | 1,100 compounds, 25% hits | AID 540358, 2011;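 active means surface receptor percent response at or below 58%, roughly 3 SD from nonfluorescent compounds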
# B2AR FAP counter – counter-screen for beta-2AR agonists: fluorescence in Am2.2 cells | calls only at 10 µM | AID 588765 | shares compounds with Beta2AR agonist | FAP fluorogen flow cytometry, fluorescence counterscreen; active compounds read low | 1,100 tested, under 10 active;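 active means percent response below a set limit in fluorescence channel 1 and below 50% in channel 8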
# Numbers without * were called inactive; i = inactive; ? = inconclusive; . = no result shown; + = active, no number; [ ] = dose if it differs, or a comment. Compounds with a hit are over-represented: about 2.9% of the library has one in this group of screens.
SMILES,MEKK2 mut-MEK5,Beta2AR agonist,ATG4B inhibitor,MEKK2 WT-MEK5,MEKK3 PB1 HTS,Dynein transport,Dynein inh conf,MEKK2wt confirm,MEKK2mut confirm,MEKK3 confirm,Beta2AR ag CP1,B2AR FAP counter
CCCC(=O)N1CCN(c2ccc(NC(=O)c3ccc([N+](=O)[O-])o3)cc2Cl)CC1,-9,42*,-13,83,84,-4.7*,+,.,.,.,4.8*,i
CCC(C)/C(C)=N/NC(=O)c1ccc(CSc2nc3ccccc3s2)cc1 (stereo unspecified),-3,0,2,98,98,0.51,.,.,.,.,.,.
CCN(C(=O)CN1C(=O)NC2(CCc3ccccc32)C1=O)C1CCS(=O)(=O)C1 (stereo unspecified),.,5,-5,.,.,.,.,.,.,.,.,.
CC(NCC(O)COCCC12CC3CC(CC(C3)C1)C2)c1ccccc1 (stereo unspecified),13,34,26,139*,99,-5.2*,i,114,3,98,.,.
O=C(Nc1cccc(C(=O)O)c1)/C(=C\c1ccc2c(c1)OCO2)NC(=O)c1ccccc1Cl,-5,0,-7,97,99,.,.,.,.,.,.,.
CCC(C)(C)c1ccc(OCCCC[n+]2cccc(C)c2C)c(C(C)(C)CC)c1,41,56*,19,170*,75,-5.2*,i,.,.,.,88,i
CN(C)CCCn1c(SCC(=O)N2c3ccccc3Sc3ccccc32)nc2ccccc2c1=O,45,49*,26,166*,103,-4.2*,i,157,25,102,59,i
CCCc1nc2oc3c(Cl)ncnc3c2c2c1CCCC2,-8,44*,7,88,82,-5.5*,?,.,.,.,90,i
Cc1ccc(NC(=O)c2cc(N3C(=O)C=CC3=O)ccc2N2CCOCC2)cc1,-9,123*,1,86,99,-4.9*,+,.,.,.,42*,i
N#Cc1cc(-c2ccccc2)nc(Oc2ccc(Cl)cc2)n1,0,44*,-3,106,103,-4.3*,+,.,.,.,50*,i
Cc1cc(C)cc(NC(=O)c2ccc([N+](=O)[O-])o2)c1,-5,4,-5,97,106,-0.91,.,.,.,.,.,.
